# System: Klebsiella pneumoniae
# Assay: Antimicrobial activity against CTX-M-2 producing Klebsiella pneumoniae with PFGE pulsotype A by Etest
# Format: functional
# Conditions: not given
# Outline: (§1)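 Clinical K. pneumoniae isolates from a neonatal ICU outbreak near São Paulo were typed by XbaI PFGE using Tenover criteria. Cultures were grown in LB broth at 37°C. Etest MICs followed the manufacturer's instructions, with cefotaxime and ceftazidime each tested with and without clavulanic acid.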
row,SMILES,MIC [µg/mL]
1,C[C@H]1[C@H](NC(=O)/C(=N\OC(C)(C)C(=O)O)c2csc(N)n2)C(=O)N1S(=O)(=O)O [AZTREONAM],24

# System: Klebsiella pneumoniae
# Assay: Antimicrobial activity against CTX-M-2 producing Klebsiella pneumoniae with PFGE pulsotype B by Etest
# Format: functional
# Conditions: not given
# Outline: as §1
row,SMILES,MIC [µg/mL]
1,C[C@H]1[C@H](NC(=O)/C(=N\OC(C)(C)C(=O)O)c2csc(N)n2)C(=O)N1S(=O)(=O)O [AZTREONAM],48

# System: Klebsiella pneumoniae
# Assay: Antimicrobial activity against CTX-M-59 producing Klebsiella pneumoniae with PFGE pulsotype C by Etest
# Format: functional
# Conditions: not given
row,SMILES,MIC [µg/mL]
1,C[C@H]1[C@H](NC(=O)/C(=N\OC(C)(C)C(=O)O)c2csc(N)n2)C(=O)N1S(=O)(=O)O [AZTREONAM],32

# System: Klebsiella pneumoniae
# Assay: Antimicrobial activity against SHV-5 producing Klebsiella pneumoniae with PFGE pulsotype D by Etest
# Format: functional
# Conditions: not given
# Outline: as §1
row,SMILES,MIC [µg/mL]
1,C[C@H]1[C@H](NC(=O)/C(=N\OC(C)(C)C(=O)O)c2csc(N)n2)C(=O)N1S(=O)(=O)O [AZTREONAM],256

# System: Klebsiella pneumoniae
# Assay: Antimicrobial activity against CTX-M-59 producing Klebsiella pneumoniae with PFGE pulsotype E by Etest
# Format: functional
# Conditions: not given
row,SMILES,MIC [µg/mL]
1,C[C@H]1[C@H](NC(=O)/C(=N\OC(C)(C)C(=O)O)c2csc(N)n2)C(=O)N1S(=O)(=O)O [AZTREONAM],32

# System: Klebsiella pneumoniae
# Assay: Antimicrobial activity against CTX-M-2 producing Klebsiella pneumoniae with PFGE pulsotype F by Etest
# Format: functional
# Conditions: not given
row,SMILES,MIC [µg/mL]
1,C[C@H]1[C@H](NC(=O)/C(=N\OC(C)(C)C(=O)O)c2csc(N)n2)C(=O)N1S(=O)(=O)O [AZTREONAM],256

# System: Klebsiella pneumoniae
# Assay: Antimicrobial activity against CTX-M-59 producing Klebsiella pneumoniae with PFGE pulsotype G by Etest
# Format: functional
# Conditions: not given
# Outline: as §1
row,SMILES,MIC [µg/mL]
1,C[C@H]1[C@H](NC(=O)/C(=N\OC(C)(C)C(=O)O)c2csc(N)n2)C(=O)N1S(=O)(=O)O [AZTREONAM],64

# System: Klebsiella pneumoniae
# Assay: Antimicrobial activity against CTX-M-2 producing Klebsiella pneumoniae with PFGE pulsotype H by Etest
# Format: functional
# Conditions: not given
# Outline: as §1
row,SMILES,MIC [µg/mL]
1,C[C@H]1[C@H](NC(=O)/C(=N\OC(C)(C)C(=O)O)c2csc(N)n2)C(=O)N1S(=O)(=O)O [AZTREONAM],48

# System: Klebsiella pneumoniae
# Assay: Antimicrobial activity against CTX-M-2 producing Klebsiella pneumoniae with PFGE pulsotype I by Etest
# Format: functional
# Conditions: not given
row,SMILES,MIC [µg/mL]
1,C[C@H]1[C@H](NC(=O)/C(=N\OC(C)(C)C(=O)O)c2csc(N)n2)C(=O)N1S(=O)(=O)O [AZTREONAM],24

# System: Klebsiella pneumoniae
# Assay: Antimicrobial activity against CTX-M-2 producing Klebsiella pneumoniae with PFGE pulsotype J by Etest
# Format: functional
# Conditions: not given
row,SMILES,MIC [µg/mL]
1,C[C@H]1[C@H](NC(=O)/C(=N\OC(C)(C)C(=O)O)c2csc(N)n2)C(=O)N1S(=O)(=O)O [AZTREONAM],128

# System: Escherichia coli
# Assay: Antimicrobial activity against Escherichia coli str. K-12 substr. DH10B harboring plasmid CTX-M-2
# Format: functional
# Conditions: K-12 DH10B
# Outline: (§2)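 blaCTX-M PCR products were cut with XbaI/BamHI and cloned into pBC-SK(−), then electroporated into E. coli DH10B. Transformants were selected on LB agar with ampicillin 50 μg/ml and chloramphenicol 30 μg/ml, and sequences were confirmed. These clones were used for β-lactam MICs, with and without clavulanic acid.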
row,SMILES,MIC [µg/mL]
1,C[C@H]1[C@H](NC(=O)/C(=N\OC(C)(C)C(=O)O)c2csc(N)n2)C(=O)N1S(=O)(=O)O [AZTREONAM],12

# System: Escherichia coli
# Assay: Antimicrobial activity against Escherichia coli str. K-12 substr. DH10B harboring plasmid CTX-M-59
# Format: functional
# Conditions: K-12 DH10B
# Outline: as §2
row,SMILES,MIC [µg/mL]
1,C[C@H]1[C@H](NC(=O)/C(=N\OC(C)(C)C(=O)O)c2csc(N)n2)C(=O)N1S(=O)(=O)O [AZTREONAM],12

# System: Klebsiella pneumoniae
# Assay: Antimicrobial activity against CTX-M-2 and TEM-1 producing Klebsiella pneumoniae transconjugants/transformants with PFGE pulsotype A by Etest
# Format: functional
# Conditions: not given
# Outline: (§3)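 The recipient was E. coli XL1-Blue Rifr NAr. Plasmids moved by broth mating, with transconjugants selected on LB agar containing ampicillin, rifampin and nalidixic acid, each at 50 μg/ml. Where mating failed, alkaline-lysis plasmid extracts were electroporated and selected on ampicillin 50 μg/ml. β-lactam MICs were read by Etest, with and without clavulanic acid.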
row,SMILES,MIC [µg/mL]
1,C[C@H]1[C@H](NC(=O)/C(=N\OC(C)(C)C(=O)O)c2csc(N)n2)C(=O)N1S(=O)(=O)O [AZTREONAM],> 256

# System: Klebsiella pneumoniae
# Assay: Antimicrobial activity against CTX-M-2 and TEM-1 producing Klebsiella pneumoniae transconjugants/transformants with PFGE pulsotype B by Etest
# Format: functional
# Conditions: not given
# Outline: as §3
row,SMILES,MIC [µg/mL]
1,C[C@H]1[C@H](NC(=O)/C(=N\OC(C)(C)C(=O)O)c2csc(N)n2)C(=O)N1S(=O)(=O)O [AZTREONAM],256

# System: Klebsiella pneumoniae
# Assay: Antimicrobial activity against CTX-M-59 and TEM-1 producing Klebsiella pneumoniae transconjugants/transformants with PFGE pulsotype C by Etest
# Format: functional
# Conditions: not given
# Outline: as §3
row,SMILES,MIC [µg/mL]
1,C[C@H]1[C@H](NC(=O)/C(=N\OC(C)(C)C(=O)O)c2csc(N)n2)C(=O)N1S(=O)(=O)O [AZTREONAM],> 256

# System: Klebsiella pneumoniae
# Assay: Antimicrobial activity against SHV-5 producing Klebsiella pneumoniae transconjugants/transformants with PFGE pulsotype D by Etest
# Format: functional
# Conditions: not given
# Outline: as §3
row,SMILES,MIC [µg/mL]
1,C[C@H]1[C@H](NC(=O)/C(=N\OC(C)(C)C(=O)O)c2csc(N)n2)C(=O)N1S(=O)(=O)O [AZTREONAM],> 256

# System: Klebsiella pneumoniae
# Assay: Antimicrobial activity against CTX-M-59 and TEM-1 producing Klebsiella pneumoniae transconjugants/transformants with PFGE pulsotype E by Etest
# Format: functional
# Conditions: not given
# Outline: as §3
row,SMILES,MIC [µg/mL]
1,C[C@H]1[C@H](NC(=O)/C(=N\OC(C)(C)C(=O)O)c2csc(N)n2)C(=O)N1S(=O)(=O)O [AZTREONAM],48

# System: Klebsiella pneumoniae
# Assay: Antimicrobial activity against CTX-M-2 and TEM-1 producing Klebsiella pneumoniae transconjugants/transformants with PFGE pulsotype F by Etest
# Format: functional
# Conditions: not given
# Outline: as §3
row,SMILES,MIC [µg/mL]
1,C[C@H]1[C@H](NC(=O)/C(=N\OC(C)(C)C(=O)O)c2csc(N)n2)C(=O)N1S(=O)(=O)O [AZTREONAM],> 256

# System: Klebsiella pneumoniae
# Assay: Antimicrobial activity against CTX-M-59 and TEM-1 producing Klebsiella pneumoniae transconjugants/transformants with PFGE pulsotype G by Etest
# Format: functional
# Conditions: not given
# Outline: as §3
row,SMILES,MIC [µg/mL]
1,C[C@H]1[C@H](NC(=O)/C(=N\OC(C)(C)C(=O)O)c2csc(N)n2)C(=O)N1S(=O)(=O)O [AZTREONAM],> 256

# System: Klebsiella pneumoniae
# Assay: Antimicrobial activity against CTX-M-2 and TEM-1 producing Klebsiella pneumoniae transconjugants/transformants with PFGE pulsotype H by Etest
# Format: functional
# Conditions: not given
# Outline: as §3
row,SMILES,MIC [µg/mL]
1,C[C@H]1[C@H](NC(=O)/C(=N\OC(C)(C)C(=O)O)c2csc(N)n2)C(=O)N1S(=O)(=O)O [AZTREONAM],> 256

# System: Klebsiella pneumoniae
# Assay: Antimicrobial activity against CTX-M-2 and TEM-1 producing Klebsiella pneumoniae transconjugants/transformants with PFGE pulsotype I by Etest
# Format: functional
# Conditions: not given
# Outline: as §3
row,SMILES,MIC [µg/mL]
1,C[C@H]1[C@H](NC(=O)/C(=N\OC(C)(C)C(=O)O)c2csc(N)n2)C(=O)N1S(=O)(=O)O [AZTREONAM],> 256

# System: Klebsiella pneumoniae
# Assay: Antimicrobial activity against CTX-M-2 and TEM-1 producing Klebsiella pneumoniae transconjugants/transformants with PFGE pulsotype J by Etest
# Format: functional
# Conditions: not given
# Outline: as §3
row,SMILES,MIC [µg/mL]
1,C[C@H]1[C@H](NC(=O)/C(=N\OC(C)(C)C(=O)O)c2csc(N)n2)C(=O)N1S(=O)(=O)O [AZTREONAM],> 256
